According to ChEMBL document CHEMBL1139751, “Discovery of small molecule inhibitors of integrin alphavbeta3 through structure-based virtual screening” (Bioorg Med Chem Lett, 2006):
Calls of active or inactive are those of the source. The calls are words filed in the database; no cut-off is given here.

Key:
Integrin alpha-V/beta-3 = Integrin alpha-V/beta-3 (Homo sapiens, UniProt P05106+P06756); assay: Inhibition of integrin alphavbeta3 mediated cell adhesion of human M21 cells to vitronectin; format: cell-based
Summary of the method: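 Non-tissue-culture plastic 96-well plates were coated overnight with 2 µg/ml vitronectin. M21 cells were seeded with or without graded compound concentrations and allowed to adhere for 1 h at 37 °C. Adherent cells were fixed and stained, and the plates were read at 570 nm. Inhibition was calculated with compound-free wells as 100% adhesion.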

M21 [1] = assay: Inhibition of human M21 cell migration after 8 hrs at 30 uM by scrape motility assay; format: functional; conditions: M21, 8 h
Summary of the method: (§1)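 Scrape motility assay with M21 melanoma cells on vitronectin-coated plates, treated with compound at 7.5, 15.0 or 30.0 µM. Migration distance was measured by phase-contrast microscopy at 8 h or 16 h. Percent inhibition was taken against untreated cells. Means ± SD of nine determinations from three independent experiments.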

M21 [2] = assay: Inhibition of human M21 cell migration after 8 hrs at 15 uM by scrape motility assay; format: functional; conditions: M21, 8 h; summary of the method: as §1
M21 [3] = assay: Inhibition of human M21 cell migration assessed by measuring migration distance after 8 hrs at 30 uM by scrape motility assay; format: functional; summary of the method: as §1
M21 [4] = assay: Inhibition of human M21 cell migration assessed by measuring migration distance after 16 hrs at 15 uM by scrape motility assay; format: functional; summary of the method: as §1
HUVEC = assay: Inhibition of bFGF-induced capillary-like structure formation in HUVECs at 30 uM after 6 hrs; format: functional, cell-based; conditions: Homo sapiens
Summary of the method: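 HUVECs in ECM gel stimulated with 100 ng/ml bFGF, with or without compound, for 6 h. PBS served as the unstimulated control. Capillary-like structures were viewed by phase-contrast microscopy.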

M21 [5] = assay: Inhibition of human M21 cell migration at 7.5 uM after 16 hrs by scrape motility assay; format: functional; conditions: M21, 16 h; summary of the method: as §1
M21 [6] = assay: Inhibition of human M21 cell migration assessed by measuring migration distance after 8 hrs at 7.5 uM by scrape motility assay; format: functional; summary of the method: as §1
M21 [7] = assay: Inhibition of human M21 cell migration assessed by measuring migration distance after 8 hrs at 15 uM by scrape motility assay; format: functional; summary of the method: as §1
M21 [8] = assay: Inhibition of human M21 cell migration assessed by measuring migration distance after 16 hrs at 7.5 uM by scrape motility assay; format: functional; summary of the method: as §1
M21 [9] = assay: Inhibition of human M21 cell migration at 15 uM after 16 hrs by scrape motility assay; format: functional; conditions: M21, 16 h; summary of the method: as §1
M21 [10] = assay: Inhibition of human M21 cell migration assessed by measuring migration distance after 16 hrs at 30 uM by scrape motility assay; format: functional; summary of the method: as §1
M21 [11] = assay: Inhibition of human M21 cell migration at 30 uM after 16 hrs by scrape motility assay; format: functional; conditions: M21, 16 h; summary of the method: as §1
M21 [12] = assay: Inhibition of human M21 cell migration after 8 hrs at 7.5 uM by scrape motility assay; format: functional; conditions: M21, 8 h; summary of the method: as §1

Sequence of Integrin alpha-V/beta-3 (P05106 27-788 limits assumed): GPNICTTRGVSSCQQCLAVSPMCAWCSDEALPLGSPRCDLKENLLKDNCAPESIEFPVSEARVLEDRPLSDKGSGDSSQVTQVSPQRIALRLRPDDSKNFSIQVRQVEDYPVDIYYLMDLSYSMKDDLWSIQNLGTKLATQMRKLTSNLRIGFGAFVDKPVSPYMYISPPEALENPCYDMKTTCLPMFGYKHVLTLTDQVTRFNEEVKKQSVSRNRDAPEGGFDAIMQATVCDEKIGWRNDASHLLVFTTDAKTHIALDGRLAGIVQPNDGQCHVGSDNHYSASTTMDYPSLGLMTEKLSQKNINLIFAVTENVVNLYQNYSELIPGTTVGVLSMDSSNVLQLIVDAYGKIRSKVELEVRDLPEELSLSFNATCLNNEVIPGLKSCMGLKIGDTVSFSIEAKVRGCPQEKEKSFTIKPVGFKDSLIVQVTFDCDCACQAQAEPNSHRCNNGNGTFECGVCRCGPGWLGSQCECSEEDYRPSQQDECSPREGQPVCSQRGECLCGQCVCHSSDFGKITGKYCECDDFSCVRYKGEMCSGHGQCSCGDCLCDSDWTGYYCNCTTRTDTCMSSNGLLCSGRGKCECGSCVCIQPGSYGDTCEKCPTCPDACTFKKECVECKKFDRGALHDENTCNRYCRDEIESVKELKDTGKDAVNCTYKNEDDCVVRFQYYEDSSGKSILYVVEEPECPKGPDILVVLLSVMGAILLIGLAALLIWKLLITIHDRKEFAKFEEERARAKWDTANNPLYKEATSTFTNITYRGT
Sequence of Integrin alpha-V/beta-3 (P06756 31-889 limits assumed): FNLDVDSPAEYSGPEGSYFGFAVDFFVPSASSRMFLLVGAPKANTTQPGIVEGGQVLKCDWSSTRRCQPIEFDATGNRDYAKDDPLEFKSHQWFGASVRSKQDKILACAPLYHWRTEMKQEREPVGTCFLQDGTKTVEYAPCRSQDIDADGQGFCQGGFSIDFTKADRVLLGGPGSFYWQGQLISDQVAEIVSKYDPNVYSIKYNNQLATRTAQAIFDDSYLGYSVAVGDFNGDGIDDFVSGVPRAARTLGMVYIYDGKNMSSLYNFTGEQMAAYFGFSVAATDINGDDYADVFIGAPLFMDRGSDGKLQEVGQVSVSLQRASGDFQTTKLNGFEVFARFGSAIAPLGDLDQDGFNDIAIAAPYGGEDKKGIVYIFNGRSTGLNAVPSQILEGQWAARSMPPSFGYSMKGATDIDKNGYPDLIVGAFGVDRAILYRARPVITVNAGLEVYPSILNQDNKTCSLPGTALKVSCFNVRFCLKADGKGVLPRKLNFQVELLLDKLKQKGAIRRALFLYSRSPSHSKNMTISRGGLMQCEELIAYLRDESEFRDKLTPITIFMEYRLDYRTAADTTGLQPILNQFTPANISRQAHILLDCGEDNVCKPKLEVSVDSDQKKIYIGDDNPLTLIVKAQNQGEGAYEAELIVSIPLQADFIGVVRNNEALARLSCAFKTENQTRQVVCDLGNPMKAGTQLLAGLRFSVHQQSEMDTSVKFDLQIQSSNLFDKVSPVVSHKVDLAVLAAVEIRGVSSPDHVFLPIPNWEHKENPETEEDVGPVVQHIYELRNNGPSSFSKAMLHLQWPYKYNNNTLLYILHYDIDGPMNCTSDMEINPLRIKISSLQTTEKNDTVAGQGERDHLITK
Sequence of Integrin alpha-V/beta-3 (P06756 891-1048 limits assumed): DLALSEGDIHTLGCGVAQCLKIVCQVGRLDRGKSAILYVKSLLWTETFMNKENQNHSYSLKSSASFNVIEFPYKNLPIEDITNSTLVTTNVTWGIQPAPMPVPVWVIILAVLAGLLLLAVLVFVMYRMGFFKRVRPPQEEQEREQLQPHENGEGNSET

SMILES	IC50 (Integrin alpha-V/beta-3)	also measured
COc1cc(NS(=O)(=O)c2ccc(N/C=C3\C(=O)N(c4ccc(I)cc4)N=C3C)cc2)nc(OC)n1	53.5 µM	–
Cn1cnnc1SCC(=O)Nc1ccc(-c2nc3ccc(NC(=O)CSc4nncn4C)cc3o2)c(O)c1	162 µM	–
N=C(N)NC(=N)Nc1ccc(Cl)cc1 [4-CHLOROPHENYLBIGUANIDE]	149 µM	–
CSc1ccccc1N=C(N)N=C(N)N	> 200 µM	–
N=C(N)NC(=N)Nc1cccc(Cl)c1	191 µM	–
NC(N)=NC(N)=Nc1cc(Cl)ccc1Cl	100 µM	–
CCOc1cc(/C=c2\sc3nc4c(C)cccc4n3c2=O)cc(Br)c1OCC(=O)O	132 µM	–
N=C(N)NC(=N)Nc1ccccc1 [PHENYL BIGUANIDE]	> 200 µM	–
N=C(N)NC(=N)Nc1ccc(SC(F)(F)F)cc1	101 µM	–
Cc1ccc(Cl)cc1N=C(N)N=C(N)N	> 200 µM	–
N=C(N)NC(=N)Nc1cc(C(F)(F)F)ccc1Cl	127 µM	–
COc1cc(/C=C2\C(=O)N(c3ccc(C(=O)O)cc3)N=C2C)ccc1OC(=O)c1ccccc1	143 µM	–
CCOC(=O)c1cccc(N=C(N)N=C(N)N)c1	> 200 µM	–
N=C(N)N=C(N)Nc1cc(Cl)cc(Cl)c1	33.5 µM	–
N=C(N)NC(=N)Nc1ccc(Cl)cc1Cl	66.9 µM	–
N=C(N)NC(=N)Nc1cccc(Cl)c1Cl	87.3 µM	–
CCOc1ccccc1N=C(N)N=C(N)N	> 200 µM	–
N=C(N)NC(=N)Nc1ccc(F)c(Cl)c1	97.3 µM	–
COc1cc(NS(=O)(=O)c2ccc(NC(=O)COc3ccc(Cl)cc3Cl)cc2)nc(OC)n1	137 µM	–
N=C(N)NC(=N)Nc1ccccc1Cl	> 200 µM	–
N=C(N)NC(=N)Nc1ccc(Cl)c(Cl)c1	38.5 µM	inhibition at 30 µM (M21 [1]): 96.4%; inhibition at 15 µM (M21 [2]): 73.1%; Activity (M21 [3]): 1.1 um; Activity (M21 [4]): 38.9 um; Activity (HUVEC): Active; inhibition at 7.5 µM (M21 [5]): 39.5%; Activity (M21 [6]): 27.8 um; Activity (M21 [7]): 8.3 um; Activity (M21 [8]): 72.2 um; inhibition at 15 µM (M21 [9]): 67.4%; Activity (M21 [10]): 16.7 um; inhibition at 30 µM (M21 [11]): 86%; inhibition at 7.5 µM (M21 [12]): 9.1%
CSc1cccc(NC(=N)NC(=N)N)c1	> 200 µM	–
N=C(N)NC(=N)Nc1cc(C(F)(F)F)cc(C(F)(F)F)c1	39.5 µM	–
O=C(Nc1ccccc1C(=O)O)c1ccc(N2C(=O)c3ccc(Oc4ccc([N+](=O)[O-])cc4)cc3C2=O)cc1	180 µM	–
NC(N)=NC(N)=Nc1ccc(SC(F)F)cc1	178 µM	–
